Test results from ChEMBL document CHEMBL1157630, “A class of novel Schiff's bases: Synthesis, therapeutic action for chronic pain, anti-inflammation and 3D QSAR analysis” (2010).

Legend:
Assay type in all cases: functional
[1] = test system: Mus musculus; assay: Analgesic activity in ICR mouse assessed as increase in pain threshold variation at 20 umol/kg, po administered as single dose measured after 60 mins by tail flick test
Method in brief: (§1)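 Tail-flick test in mice housed 12/12 h light/dark at 21 ± 2 °C for one day. A single oral dose of 20 µmol/kg was given in 0.2 ml normal saline; vehicle controls got saline alone. Basal threshold was measured four times, then every 30 min to 180 min, with a 10 s cut-off. PTV = (post − basal)/basal. n = 12, mean ± SD%, one-way ANOVA.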

[2] = test system: Mus musculus; assay: Analgesic activity in ICR mouse assessed as increase in pain threshold variation at 20 umol/kg, po administered as single dose measured after 180 mins by tail flick test; method in brief: as §1
[3] = test system: Mus musculus; assay: Analgesic activity in ICR mouse assessed as increase in pain threshold variation at 20 umol/kg, po administered as single dose measured after 150 mins by tail flick test; method in brief: as §1
[4] = test system: Mus musculus; assay: Antiinflammatory activity in ICR mouse assessed as inhibition of xylene-induced ear edema at 20 umol/kg, po
Method in brief: (§2)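 Male ICR mice (20 ± 2 g), 12 per group, were dosed orally: test agents as suspensions in normal saline, aspirin in CMC. After 30 min, 0.03 ml xylene was applied to both surfaces of the right ear, with the left ear as control. After 2 h the mice were killed, 8 mm ear discs were weighed, and edema was taken as right minus left weight.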

[5] = test system: Mus musculus; assay: Analgesic activity in ICR mouse assessed as increase in pain threshold variation at 20 umol/kg, po administered as single dose measured after 120 mins by tail flick test; method in brief: as §1
[6] = test system: Mus musculus; assay: Analgesic activity in ICR mouse assessed as increase in pain threshold variation at 20 umol/kg, po administered as single dose measured after 90 mins by tail flick test; method in brief: as §1
[7] = test system: Mus musculus; assay: Analgesic activity in ICR mouse assessed as increase in pain threshold variation at 20 umol/kg, po administered as single dose measured after 30 mins by tail flick test; method in brief: as §1
[8] = test system: Mus musculus; assay: Antiinflammatory activity in ICR mouse assessed as inhibition of xylene-induced ear edema at 10 umol/kg, po; method in brief: as §2
[9] = test system: Mus musculus; assay: Antiinflammatory activity in ICR mouse assessed as inhibition of xylene-induced ear edema at 5 umol/kg, po; method in brief: as §2
[10] = test system: Mus musculus; assay: Analgesic activity in ICR mouse assessed as increase in pain threshold variation at 165 umol/kg, po administered as single dose measured after 60 mins by tail flick test
[11] = test system: Mus musculus; assay: Analgesic activity in ICR mouse assessed as increase in pain threshold variation at 165 umol/kg, po administered as single dose measured after 180 mins by tail flick test
[12] = test system: Mus musculus; assay: Analgesic activity in ICR mouse assessed as increase in pain threshold variation at 165 umol/kg, po administered as single dose measured after 90 mins by tail flick test
[13] = test system: Mus musculus; assay: Antiinflammatory activity in ICR mouse assessed as inhibition of xylene-induced ear edema at 165 umol/kg, po; method in brief: as §2
[14] = test system: Mus musculus; assay: Analgesic activity in ICR mouse assessed as increase in pain threshold variation at 165 umol/kg, po administered as single dose measured after 120 mins by tail flick test
[15] = test system: Mus musculus; assay: Analgesic activity in ICR mouse assessed as increase in pain threshold variation at 165 umol/kg, po administered as single dose measured after 150 mins by tail flick test
[16] = test system: Mus musculus; assay: Analgesic activity in ICR mouse assessed as increase in pain threshold variation at 165 umol/kg, po administered as single dose measured after 30 mins by tail flick test
[17] = test system: Mus musculus; assay: Analgesic activity in ICR mouse assessed as increase in pain threshold variation at 0.2 umol/kg, ip administered as single dose measured after 150 mins by tail flick test; settings: in the assay text read “po administered” for “ip administered”
Method in brief: (§3)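 Mice were housed 12/12 h light/dark at 21 ± 2 °C for one day, then given a single dose. Tail-flick basal threshold was read four times, then every 30 min up to 180 min, with a 10 s cut-off. PTV = (post-dose threshold − basal)/basal. n = 12, mean ± SD%, one-way ANOVA against saline vehicle at each time point.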

[18] = test system: Mus musculus; assay: Analgesic activity in ICR mouse assessed as increase in pain threshold variation at 2 umol/kg, ip administered as single dose measured after 90 mins by tail flick test; settings: in the assay text read “po administered” for “ip administered”; method in brief: as §3
[19] = test system: Mus musculus; assay: Analgesic activity in ICR mouse assessed as increase in pain threshold variation at 0.2 umol/kg, ip administered as single dose measured after 30 mins by tail flick test; method in brief: as §3
[20] = test system: Mus musculus; assay: Analgesic activity in ICR mouse assessed as increase in pain threshold variation at 2 umol/kg, ip administered as single dose measured after 30 mins by tail flick test; settings: in the assay text read “po administered” for “ip administered”; method in brief: as §3
[21] = test system: Mus musculus; assay: Analgesic activity in ICR mouse assessed as increase in pain threshold variation at 2 umol/kg, ip administered as single dose measured after 60 mins by tail flick test; settings: in the assay text read “po administered” for “ip administered”; method in brief: as §3
[22] = test system: Mus musculus; assay: Analgesic activity in ICR mouse assessed as increase in pain threshold variation at 0.2 umol/kg, ip administered as single dose measured after 60 mins by tail flick test; method in brief: as §3
[23] = test system: Mus musculus; assay: Analgesic activity in ICR mouse assessed as increase in pain threshold variation at 0.2 umol/kg, ip administered as single dose measured after 120 mins by tail flick test; method in brief: as §3
[24] = test system: Mus musculus; assay: Analgesic activity in ICR mouse assessed as increase in pain threshold variation at 0.2 umol/kg, ip administered as single dose measured after 90 mins by tail flick test; method in brief: as §3
[25] = test system: Mus musculus; assay: Analgesic activity in ICR mouse assessed as increase in pain threshold variation at 2 umol/kg, ip administered as single dose measured after 180 mins by tail flick test; method in brief: as §3
[26] = test system: Mus musculus; assay: Analgesic activity in ICR mouse assessed as increase in pain threshold variation at 2 umol/kg, ip administered as single dose measured after 150 mins by tail flick test; settings: in the assay text read “po administered” for “ip administered”; method in brief: as §3
[27] = test system: Mus musculus; assay: Analgesic activity in ICR mouse assessed as increase in pain threshold variation at 2 umol/kg, ip administered as single dose measured after 120 mins by tail flick test; settings: in the assay text read “po administered” for “ip administered”; method in brief: as §3
[28] = test system: Mus musculus; assay: Analgesic activity in ICR mouse assessed as increase in pain threshold variation at 0.2 umol/kg, ip administered as single dose measured after 180 mins by tail flick test; settings: in the assay text read “po administered” for “ip administered”; method in brief: as §3
[29] = test system: Mus musculus; assay: Analgesic activity in ICR mouse assessed as increase in pain threshold variation at 20 umol/kg, ip administered as single dose measured after 60 mins by tail flick test
Method in brief: (§4)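 Mice were housed on a 12/12 light/dark cycle at 21 ± 2 °C for one day before use. Each got a single intraperitoneal dose of 20 µmol/kg in normal saline; vehicle controls got […]. Tail-flick basal threshold was read four times, then every 30 min to 180 min with a 10 s cut-off. PTV = (post-dose threshold − basal)/basal. n = 12, mean ± SD, one-way ANOVA.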

[30] = test system: Mus musculus; assay: Analgesic activity in ICR mouse assessed as increase in pain threshold variation at 20 umol/kg, ip administered as single dose measured after 180 mins by tail flick test; method in brief: as §4
[31] = test system: Mus musculus; assay: Analgesic activity in ICR mouse assessed as increase in pain threshold variation at 20 umol/kg, ip administered as single dose measured after 90 mins by tail flick test; method in brief: as §4
[32] = test system: Mus musculus; assay: Analgesic activity in ICR mouse assessed as increase in pain threshold variation at 20 umol/kg, ip administered as single dose measured after 120 mins by tail flick test; method in brief: as §4
[33] = test system: Mus musculus; assay: Analgesic activity in ICR mouse assessed as increase in pain threshold variation at 20 umol/kg, ip administered as single dose measured after 30 mins by tail flick test; method in brief: as §4
[34] = test system: Mus musculus; assay: Analgesic activity in ICR mouse assessed as increase in pain threshold variation at 20 umol/kg, ip administered as single dose measured after 150 mins by tail flick test; method in brief: as §4

| Compound | Activity [1] [%] | Activity [2] [%] | Activity [3] [%] | inhibition in vivo at 20 µmol/kg [4] [%] | Activity [5] [%] | Activity [6] [%] | Activity [7] [%] | inhibition in vivo at 10 µmol/kg [8] [%] | inhibition in vivo at 5 µmol/kg [9] [%] | further results |
| --- | --- | --- | --- | --- | --- | --- | --- | --- | --- | --- |
| COC(=O)[C@H](COCc1ccccc1)/N=C/C=C/N[C@@H](COCc1ccccc1)C(=O)OC | 34.87 | 33.33 | 34.17 | 55 | 37.48 | 36.24 | 32.18 |  |  |  |
| CCC(C)[C@H](/N=C/C=C/N[C@H](C(=O)OC)C(C)CC)C(=O)OC (some centres not stated) | 19.68 | 32.75 | 34.89 | 77.6 | 41.65 | 34.31 | 18.66 | 68 | 48.9 |  |
| CC(=O)Oc1ccccc1C(=O)O [ASPIRIN] |  |  |  |  |  |  |  |  |  | Activity [10]: 18.69%; Activity [11]: 14.65%; Activity [12]: 19.79%; inhibition in vivo at 165 µmol/kg [13]: 65.1%; Activity [14]: 16.46%; Activity [15]: 14.59%; Activity [16]: 12.88% |
| COC(=O)[C@H](C)N | 12.66 | 11.44 | 11.01 |  | 11.55 | 12.02 | 7.37 |  |  |  |
| COC(=O)[C@H](C)/N=C/C=C/N[C@@H](C)C(=O)OC | 32.49 | 42.29 | 44.71 | 53.1 | 53.33 | 48.4 | 32.26 | 41.9 | 14.8 | Activity [17]: 20.27%; Activity [18]: 30.94%; Activity [19]: 12.24%; Activity [20]: 24.58%; Activity [21]: 25%; Activity [22]: 16.79%; Activity [23]: 22.08%; Activity [24]: 17.41%; Activity [25]: 27.31%; Activity [26]: 28.25%; Activity [27]: 35.87%; Activity [28]: 18.8% |
| COC(CC(OC)OC)OC | 11.84 | 11.89 | 11.8 |  | 11.93 | 12.15 | 6.22 |  |  |  |
| COC(=O)[C@H](CC(C)C)/N=C/C=C/N[C@@H](CC(C)C)C(=O)OC | 29.79 | 41.84 | 42.38 | 88.6 | 45.12 | 40.37 | 26.52 | 80.9 | 73.1 |  |
| COC(=O)[C@H](CCSC)/N=C/C=C/N[C@@H](CCSC)C(=O)OC | 29.93 | 21.18 | 22.05 | 25.4 | 23.37 | 31.61 | 28.73 |  |  |  |
| CN1CC[C@]23c4c5ccc(O)c4O[C@H]2[C@@H](O)C=C[C@H]3[C@H]1C5 [MORPHINE] |  |  |  |  |  |  |  |  |  | Activity [29]: 177.6%; Activity [30]: 32.9%; Activity [31]: 122.7%; Activity [32]: 64.9%; Activity [33]: 147%; Activity [34]: 36.7% |
| COC(=O)[C@H](Cc1ccccc1)/N=C/C=C/N[C@@H](Cc1ccccc1)C(=O)OC | 28.92 | 30.66 | 35.33 | 36.8 | 40.67 | 35.82 | 28.22 | 25.4 | 12.9 |  |
